CXCR6 block: CXCR6 (human) receptor inhibition. inhibition, % at 20 µM. hit rate 0.36% among 360,000. O00574. CHO-K1 PathHunter CXCR6 beta-arrestin, luminescence; in the data active means inhibition above about 34%, passing the limit was not always enough;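 further: antagonist mode with CXCL16 agonist at 10 nM final; 0% = 10 nM CXCL16 with DMSO and 100% = unstimulated wells without agonist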
EBI2 block: blocks human EBI2 receptor beta-arrestin signaling | P32249 | EBI2 beta-arrestin recruitment, luminescence, 7a,25-OHC stimulated | inhibition, % at 5 µM | hit rate 0.81% among 360,000 | AID 651636; in the data active means inhibition above about 38%;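 further: enzyme fragment complementation signal reports receptor beta-arrestin coupling in cells; 0% = agonist plus DMSO wells and 100% = wells without agonist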
Target sequence (P32249 whole entry, looked up, the tested form may be a part): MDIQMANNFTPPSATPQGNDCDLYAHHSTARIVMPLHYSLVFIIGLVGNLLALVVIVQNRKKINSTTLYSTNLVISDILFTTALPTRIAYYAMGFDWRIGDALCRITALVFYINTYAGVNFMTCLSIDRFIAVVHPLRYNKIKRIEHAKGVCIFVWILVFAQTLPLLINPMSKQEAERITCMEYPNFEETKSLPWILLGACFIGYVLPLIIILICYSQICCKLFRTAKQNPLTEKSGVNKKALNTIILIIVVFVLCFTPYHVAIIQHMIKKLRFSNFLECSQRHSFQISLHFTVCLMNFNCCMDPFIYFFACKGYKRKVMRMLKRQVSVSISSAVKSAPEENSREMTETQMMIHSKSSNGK
APJ ag: APJ receptor agonism; P35414; CHO-K1 APJ PathHunter beta-arrestin, luminescence; 0% DMSO wells, 100% apelin; activation, % at 20 µM; hit rate 0.11% among 330,000; AID 2520;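 active means activation more than six SD over the plate average, tested at 20 µM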;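 further: 0% = DMSO alone and 100% = apelin-13 at 10 nM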
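system = engineered CHO-K1 APJ arrestin reporter cells | input = 1000 cells per well | timing = overnight seeding, 90 min compound at 25 °C, 1 h detection | measured by = enzyme-fragment complementation luminescence | read-out = beta-arrestin recruitment to APJ as agonist activity, luminescent signal | control set = negative DMSO alone, positive Apelin-13 at 10 nM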
APJ antag: blocks the human apelin receptor APJ; CHO-K1 APJ beta-arrestin complementation, luminescence; AID 2521; hit rate 0.32% among 330,000; inhibition, % at 20 µM;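 active means inhibition above about 40% at 20 µM, limit read from the data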;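 further: cells challenged with 10 nM apelin-13 agonist together with compound; plate controls were apelin-13 plus DMSO wells for no effect and DMSO wells lacking apelin-13 for full effect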
CCR6 antag: antagonists of human CCR6 receptor; P51684; CHO-K1 CCR6 PathHunter beta-arrestin, luminescence, CCL20-stimulated; inhibition, % at 20 µM; hit rate 0.49% among 340,000;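 active means compounds whose inhibition of the agonist-driven luminescence signal at 20 µM reaches about 50%, limit read from the data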;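 further: cells stimulated with CCL20 at 14 nM final; plate controls were DMSO with CCL20 for no effect and DMSO without agonist for full effect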
m5-HT2A agonist: agonists of mouse serotonin 5-HT2A receptor (HTR2A); P35363; CHO-K1 mHTR2A beta-arrestin complementation, luminescence; percent of 30 µM serotonin response; activation, % at 7.6 µM; hit rate 0.66% among 360,000;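 active means activation above a run cutoff, the mean activation of all tested compounds plus 3 SD, cut at about 14% in these data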;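 further: 0% = plate median of compound wells and 100% = 30 µM serotonin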
The depositor's hits bear a star; / = not tested or not shown. Sampled rows, rich in hits. Any-hit rate of the full collection: about 2.1%.

SMILES | CXCR6 block | EBI2 block | APJ ag | APJ antag | CCR6 antag | m5-HT2A agonist
CC(=O)NC(Cc1cccc(F)c1)C(=O)NC1CCN(C(=O)Nc2ccccc2)CC1 (centres undefined) | 17.4 | -5.0 | 2.4 | 8.8 | 0.5 | 4.2
CC(C)n1nccc1N(Cc1ccc(C#N)cc1)S(=O)(=O)c1ccccc1 | -4.5 | 18.6 | -3.5 | 0.9 | 24.7 | 3.5
Oc1ccc(CN2CCN(Cc3ccccc3)CC2)c2cccnc12 | 27.2 | 67.7* | -6.1 | 13.5 | 17.3 | -5.5
Fc1ccc(CSc2ncnc3ccccc23)cc1 | 5.9 | 3.0 | 0.0 | -5.6 | 10.7 | -2.9
COC(=O)/C=C\C(C#N)(C#N)N=Cc1ccc(OC)cc1 | 65.0* | 8.4 | / | / | 15.3 | 13.2
CN(C)c1ncc(C2=C(Cl)C(=O)C(N3CCCC3)=C(Cl)C2=O)s1 | 13.9 | -9.3 | 7.7 | -20.2 | 90.6* | 7.2
CS(=O)(=O)c1ccc(S(=O)CC(=O)OCc2ccccc2)c([N+](=O)[O-])c1 (centres undefined) | 51.5* | 41.5* | / | / | / | -6.1
COc1ccc(/C=C\C(=O)O[C@@H]2C(O)C(O[C@@H]3OC(C)[C@H](O[C@@H]4OCC(O[C@H]5O[C@H](CO)[C@@H](O)C(O)C5O)C(O)C4O)C(O)C3O)[C@H](OC(=O)[C@]34CCC(C)(C)C[C@@H]3C3=CCC5[C@@]6(C)CC(O)C(O[C@@H]7OC(CO)C(O)[C@H](O)[C@H]7O)[C@@](C)(C(=O)O)C6CC[C@@]5(C)[C@]3(CO)CC4)O[C@H]2C)cc1 (some centres undefined) | -11.2 | -8.5 | 0.3 | -12.1 | -13.8 | 15.9*
Cc1ccc(N(CC(=O)N2CCn3c2nc2ccccc23)S(=O)(=O)c2c(C)n[nH]c2C)cc1 | -5.4 | 3.4 | 1.4 | -11.3 | 3.6 | 0.1
O=C(Nc1cccc(C(F)(F)F)c1)c1ccc2nc(-c3ccco3)c(-c3ccco3)nc2c1 | 20.4 | 5.1 | 2.9 | -6.6 | 25.0 | 15.6*
CC1(C(=O)NS(=O)(=O)c2ccccc2Cl)CCN1C(=O)Cc1ccc(Cl)cc1Cl (centres undefined) | -7.2 | 1.4 | / | / | / | 4.3
O=C(COC(=O)/C=C/c1cccc(Br)c1)NC1CCCCC1 | -5.7 | 3.3 | -3.1 | -0.7 | 3.7 | -4.4
C=CCN(CC=C)S(=O)(=O)c1ccc(NC(=S)NC(=O)/C=C/c2cccc3ccccc23)cc1 | 3.5 | 18.7 | -3.0 | 27.5 | 51.8* | -5.9
O=C(/C=C/c1ccc(S(=O)(=O)N2CCOCC2)cc1)N1CCN(c2ccccc2)CC1 | -6.6 | 6.3 | -1.2 | 5.9 | 7.7 | 3.9
S=c1[nH]nc(Cc2ccccc2)n1Cc1ccco1 | 6.4 | -1.1 | -1.6 | 1.0 | 2.4 | 15.2*
O=C(NC(=S)Nc1cc(Cl)ccc1O)c1cccc(Br)c1 | 37.5 | 18.0 | -8.3 | 28.4 | 59.1* | -6.6
N#Cc1c(NC(=O)c2ccc(-c3ccccc3[N+](=O)[O-])o2)sc2c1CCCC2 | 30.9 | 14.0 | -1.4 | 21.7 | 37.1 | -4.4
CCOc1cc(/C=C\c2nc(O)c([N+](=O)[O-])c(=O)[nH]2)ccc1OC(C)CC (centres undefined) | -1.9 | 5.5 | -3.9 | 18.2 | 15.4 | 4.9
COc1ccc(CNC(=O)C(C)OC(=O)Cn2cnc3c2c(=O)n(C)c(=O)n3C)cc1 (centres undefined) | 3.7 | -12.4 | -3.8 | 5.6 | 3.0 | -4.7
O=C(Nc1cccc(NC(=O)c2cc([N+](=O)[O-])ccc2Cl)n1)c1cc([N+](=O)[O-])ccc1Cl | -12.9 | 29.8 | 5.7 | -49.6 | 14.3 | 21.0*
COc1cc(OC)cc(C(=O)Nc2cccc3cccnc23)c1 | 2.6 | 2.7 | 0.5 | -20.6 | 7.7 | 2.2
COc1ccc(NS(=O)(=O)NC(=O)c2cn(C)c3ccccc23)cc1 | 1.5 | -4.0 | 5.2 | -3.4 | 4.5 | -4.4
CCOc1ccc(NC(=O)N(Cc2ccc(C)cc2)Cc2ccccn2)cc1 | 9.2 | 19.0 | -3.9 | 3.3 | 8.0 | -1.1
O=S(=O)(c1ccccc1)c1cnc(-c2ccccc2)nc1N1CCCCC1 | -8.0 | 21.1 | -3.8 | 6.6 | 13.0 | -3.5
O=C(CN1CCN(c2ccc(O)cc2)CC1)Nc1ccc(S(=O)(=O)N2CCCC2)cc1 | -15.1 | -21.1 | 7.6 | -15.6 | 1.4 | 7.4
